Structures are written as SMILES. The source made the active and inactive calls. No cut-off for these calls is given here.

For orientation: EC50 means the concentration that produces a half-maximal response. A high value points to a need for much substance. As usually defined, the CC50 is the concentration that lowers cell viability or growth by half. High values mean better tolerance by the cells, low ones harm at low concentration. As usually defined, the inhibition is the drop in the measured response relative to a control, in per cent. Higher therefore signals strong suppression. One may read the Inhibition as the relative decrease from the control value, in per cent. Low values mean a weak effect, high ones a strong effect.

Test [1] relates to Human immunodeficiency virus 1. The experiment in a line: Antiviral activity against wild type HIV1 NL4-3 infected MT4 cells by MTT method. In kind it is functional, organism-based. The following applies: Human immunodeficiency virus 1, NL4-3, MT4. An outline of the steps: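 MT-4 lymphoid cells infected with HIV-1 NL4-3 in the presence of graded drug concentrations. Viable cells counted by MTT colorimetric assay at day 5 post-infection. EC50 is the concentration protecting 50% of cells from HIV-induced death. Mean of at least two experiments.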

In test [2] the test system is Human immunodeficiency virus 1. In words: Antiviral activity against HIV1 IRLL98 mutant strain infected MT4 cells by MTT method. It counts as functional, organism-based. The conditions noted are these: Human immunodeficiency virus 1, IRLL98, MT4. An outline of the steps: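 MT-4 cells infected with the HIV-1 mutant strain, or mock-infected for cytotoxicity, in the presence of a range of drug concentrations. Viable cells were counted by MTT colorimetric assay on day 5 post-infection. EC50 is the concentration that blocks 50% of HIV-induced cell death. Values are the mean of at least two experiments. IRLL98 carries RT mutations K101Q, Y181C and G190A, plus NRTI mutations.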
A general note: Tetrazolium assays rely on reduction of a dye to a coloured formazan, in cell work by metabolically active cells.

The subject of test [3] is Human immunodeficiency virus 1. In words: Antiviral activity against HIV1 K103N mutant strain infected MT4 cells by MTT method. It counts as functional, organism-based. The conditions noted are these: Human immunodeficiency virus 1, K103N.
Test [4] deals with Human immunodeficiency virus 1. In words: Antiviral activity against HIV1 Y188L mutant strain infected MT4 cells by MTT method. It counts as functional, organism-based. The conditions noted are these: for EC50: Human immunodeficiency virus 1, Y188L, MT4.
The subject of test [5] is MT4. The experiment in a line: Cytotoxicity against MT4 cells by MTT method. In kind it is functional. The conditions noted are these: Homo sapiens. An outline of the steps: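 Mock-infected MT-4 cells exposed to graded drug concentrations. Viability assessed by MTT colorimetric method at day 5. CC50 is the concentration causing 50% death of noninfected cells. Mean of at least two experiments.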

Test [6] addresses Human immunodeficiency virus type 1 reverse transcriptase (Human immunodeficiency virus 1) (UniProt Q72547). In words: Inhibition of wild type HIV1 reverse transcriptase by [3H]dTTP poly(rA)/oligo(dT) incorporation at 400 uM. An outline of the steps:
(§1)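 RNA-dependent DNA polymerase assay of recombinant RT at 5–10 nM. Template: poly(rA)/oligo(dT) (0.3 μM 3'-OH ends) with 10 μM [3H]-dTTP. Run 10 min at 37 °C with increasing inhibitor. TCA-precipitated product was counted on GF/C filters. Highest concentration tested was 400 μM.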

In test [7] the test system is Human immunodeficiency virus type 1 reverse transcriptase (Human immunodeficiency virus 1), Q72547 [K103N]. In words: Inhibition of K103N mutant HIV1 reverse transcriptase by [3H]dTTP poly(rA)/oligo(dT) incorporation at 400 uM. An outline of the steps:
as §1

Test [8] concerns Human immunodeficiency virus type 1 reverse transcriptase (Human immunodeficiency virus 1), Q72547 [Y181I]. In words: Inhibition of Y181I mutant HIV1 reverse transcriptase by [3H]dTTP poly(rA)/oligo(dT) incorporation at 400 uM. An outline of the steps:
as §1

For test [9], the system named is Human immunodeficiency virus 1. The experiment in a line: Antiviral activity against wild type HIV1 NL4-3 infected MT4 cells by MTT method at 2.3 uM. The conditions noted are these: Human immunodeficiency virus 1, NL4-3, MT4. It counts as functional. An outline of the steps:
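MT-4 cells infected with HIV-1 NL4-3 and exposed to drug. Viable cells measured by MTT assay at day 5 post-infection. Result given as percent inhibition of HIV-induced cell death at the stated micromolar concentration. Mean of at least two experiments.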

Test [10] has as its system MT4. In words: Cytotoxicity against MT4 cells by MTT method at 11 uM. In kind it is functional, Homo sapiens.
Test [11] addresses Human immunodeficiency virus type 1 reverse transcriptase (Human immunodeficiency virus 1) (UniProt Q72547).
Test [12] has as its system Human immunodeficiency virus type 1 reverse transcriptase (Human immunodeficiency virus 1), Q72547 [K103N].
Test [13] has as its system Human immunodeficiency virus type 1 reverse transcriptase (Human immunodeficiency virus 1), Q72547 [Y181I].
The test system of test [14] is Human immunodeficiency virus 1. In words: Antiviral activity against HIV1 IRLL98 mutant strain infected MT4 cells by MTT method at 11 uM. In kind it is functional. The conditions noted are these: Human immunodeficiency virus 1, IRLL98, MT4. An outline of the steps: (§2)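 MT-4 cells infected with the mutant HIV-1 strain and treated with compound. Viable cells were measured by MTT colorimetric assay on day 5 post-infection. The value is the percent inhibition of HIV-induced cell death at the stated micromolar concentration. Values are the mean of at least two experiments.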

Test [15] relates to Human immunodeficiency virus 1. In words: Antiviral activity against HIV1 K103N mutant strain infected MT4 cells by MTT method at 62 uM. It counts as functional. The conditions noted are these: Human immunodeficiency virus 1, K103N. An outline of the steps: as §2

Consider `Cc1c(O)nc(S(=O)(=O)Cc2ccc([N+](=O)[O-])cc2)nc1Cc1c(Cl)cccc1Cl`, for which the EC50 in [1], in [2], in [3] and in [4] was > 53 µM throughout. Also, in the test with MT4 [5], the cytotoxic concentration (CC50) was > 53 µM. In addition, the ID50 entry in test [6], in test [7] and in [8] was “inactive” each time.

As for `Cc1c(O)nc(SCc2ccc(C(C)C)cc2)nc1Cc1c(Cl)cccc1Cl`, the EC50 in [2] is > 57 µM; in test [3], > 58 µM; in test [4], > 58 µM. The inhibition at 2.3 µM in [9] came out at 35%. This molecule came in with an Activity in the test on MT4 [10] of 45%. Further, the ID50 entry in [6], in test [7] and in test [8] was “inactive” throughout.

For `COc1ccc(CSc2nc(Cc3c(Cl)cccc3Cl)c(C)c(=O)[nH]2)cc1`, the EC50 in test [1] is 0.007 µM; in [2], 0.047 µM; in [3] it was 4.7 µM; in test [4], > 32 µM. In the test with MT4 [5], this molecule displayed a CC50 of 32 µM. Moreover, the ID50 in test [11] came out at 0.004 µM; in [12], 102 µM; in test [13], 150 µM.

On to `Cc1c(O)nc(SCc2cccc(Cl)c2)nc1Cc1c(Cl)cccc1Cl`, for which the EC50 in test [1] is 0.31 µM; in test [2], 4.8 µM; in test [3], > 59 µM; in test [4], > 59 µM. Besides, in the test with MT4 [5], the CC50 is > 59 µM. Also, the results for the ID50 in test [11], in [12] and in [13] were 2.3 µM, 400 µM and 400 µM, respectively.

With `Cc1c(O)nc(SCc2ccc([N+](=O)[O-])cc2)nc1Cc1ccc(F)cc1`, the EC50 in [1], in [2], in test [3] and in [4] was > 65 µM in each case. Moreover, the CC50 in the test with MT4 [5] was > 65 µM. In addition, the ID50 entry in test [6], in [7] and in [8] was “inactive” in each case.

On to `Cc1ccnc2c1NC(=O)c1cccnc1N2C1CC1` [NEVIRAPINE], for which the 50% effective concentration (EC50) in test [1] is 0.052 µM; in test [2] it was > 7.5 µM; in [3] it was 3.9 µM; in [4] it was > 7.5 µM. The CC50 with MT4 [5] is > 7.5 µM. For the same molecule, the ID50 in test [12] came to 8 µM; in test [13], 20 µM.

Take `CCCCOc1ccc(CSc2nc(O)c(C)c(Cc3c(Cl)cccc3Cl)n2)cc1`: the 50% effective concentration (EC50) in test [1], in test [3] and in [4] was > 3.1 µM throughout. This molecule also displayed an inhibition at 11 µM in test [14] of 34%. The molecule further showed a CC50 in the test on MT4 [5] of 3.1 µM. Besides, the ID50 entry in test [7] and in test [8] was “inactive” in each case. The molecule further came in with an ID50 in [11] of 2.8 µM.

Regarding `Cc1c(O)nc(SCc2ccc(O)cc2)nc1Cc1c(Cl)cccc1Cl`, the EC50 in test [1], in test [2], in test [3] and in test [4] was > 41 µM throughout. The CC50 with MT4 [5] turned out to be 41 µM. For the same molecule, the ID50 entry in test [6], in test [7] and in test [8] was “inactive” each time.

Regarding `COc1ccc(CCCSc2nc(O)c(C)c(Cc3c(Cl)cccc3Cl)n2)cc1`, the EC50 is 0.00044 µM in [1], 0.11 µM in test [2], > 1 µM in test [3] and > 1 µM in test [4]. Also, the CC50 in the test with MT4 [5] came out at 1 µM. The ID50 in test [11] is 0.037 µM; in test [12], 0.5 µM; in test [13], 0.3 µM.

On to `COc1cc(CSc2nc(O)c(C)c(Cc3c(F)cccc3F)n2)cc(OC)c1`, for which the concentration giving a half-maximal response (EC50) is 18 µM in test [1], > 60 µM in [2], > 60 µM in test [3] and > 60 µM in test [4]. Moreover, the CC50 in the test on MT4 [5] was > 60 µM. Besides, the ID50 result in test [6], in test [7] and in test [8] was “inactive” throughout.

Turning to `Cc1c(O)nc(SCc2ccc(C(C)C)cc2)nc1Cc1c(F)cccc1F`, the EC50 in test [1] is 0.58 µM; in test [2], 16 µM; in test [4], > 62 µM. In test [15], this molecule gave an inhibition at 62 µM of 33%. Also, the CC50 in the test with MT4 [5] was > 62 µM. Also, the ID50 result in test [7] and in test [8] was “inactive” each time. Besides, the ID50 in [11] stood at 3 µM.

`COc1ccc(CS(=O)(=O)c2nc(O)c(C)c(Cc3c(Cl)cccc3Cl)n2)cc1`: the EC50 in test [1], in test [2], in [3] and in [4] was > 2.8 µM each time. For the same molecule, in the test with MT4 [5], the CC50 turned out to be 2.8 µM. Further, the ID50 came to 0.006 µM in test [11], 10 µM in [12] and 27 µM in test [13].

In the case of `Cc1c(O)nc(SCc2ccc([N+](=O)[O-])cc2)nc1Cc1c(Cl)cccc1Cl`, the EC50 in test [1] is 0.79 µM; in test [2] it was 3.3 µM; in test [3] it was 11 µM. Further, the Inhibition in test [4] is on record as 31%. Further, in the test with MT4 [5], the CC50 was > 58 µM. For the same molecule, the values for the ID50 in test [11], in [12] and in test [13] were 0.009 µM, 0.12 µM and 0.22 µM, respectively.

Take `COc1ccc(CCSc2nc(Cc3c(Cl)cccc3Cl)c(C)c(=O)[nH]2)cc1`: the EC50 was < 0.00014 µM in [1], 0.00022 µM in test [2], 0.87 µM in test [3] and 6.9 µM in test [4]. Also, in the test on MT4 [5], the CC50 is > 57 µM. For the same molecule, the ID50 in test [11] came out at 0.026 µM; in test [12] it was 3.2 µM; in test [13], 1.5 µM.

Consider `COc1ccc(CSc2nc(O)c(C)c(Cc3ccc(F)cc3)n2)cc1`, for which the 50% effective concentration (EC50) in [1], in [2], in test [3] and in [4] was > 8.9 µM each time. In the test on MT4 [5], this molecule gave a CC50 of 8.9 µM. Moreover, the ID50 result in test [6], in [7] and in test [8] was “inactive” each time.

Source of the values: ChEMBL document CHEMBL1141224, “Parallel solution-phase and microwave-assisted synthesis of new S-DABO derivatives endowed with subnanomolar anti-HIV-1 activity” (J Med Chem, 2005).
